Dynein transport – inhibitors of GR-EGFP nuclear translocation, primary screen, dynein cargo transport inhibitor project, imaging, high-content, 3617.4 mouse cells; AID 1381, 2008; actives 0.47% (n = 220,000); z-score, hits read low; test concentration mostly 20 µM; stimulated with dexamethasone, 1 µM; hits give low values;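 active means plate z-score of nuclear minus cytoplasmic receptor signal below a set negative limit, without overly bright fluorescence or cell loss, cut at about -3.5 in these data, passing the limit was not always enough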;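 further: z-score of nuclear minus cytoplasmic ring GR-EGFP intensity difference per well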
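Buffer or medium: Induction medium lacking tetracycline, stripped serum | Also added: Dexamethasone agonist, 1.0 µM final, for 30 min | Timing: 48 h induction, 1 h compound, 30 min dex at 37 °C | Detection: Formaldehyde fixation, Hoechst nuclear stain, 10x automated fluorescence imaging | Measure: Nuclear versus cytoplasmic GR-EGFP signal, averaged per well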
bCat nuc transl – modulators of beta-catenin nuclear translocation, primary screen, imaging, HeLa cells, immunofluorescence, high-content; actives 0.3% (n = 190,000); nuclear translocation activity, % at 5 µM;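 active means nuclear translocation activity above 50% at 5 µM, with a well cell count of 50 or more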;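 further: per-cell ratio of nuclear to cytoplasmic median beta-catenin stain intensity; plate controls were DMSO negative control for no effect and GSK-3 inhibitor IX positive control for full effect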
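Test system: HeLa cells, endogenous beta-catenin; Compound: single 5 µM dose plus 0.02–20 µM confirmation series; Times: compound exposure 24 h at 37°C; Signal: fluorescence imaging of beta-catenin antibody stain plus DAPI; Read-out: % activation, nuclear-to-cytoplasmic median beta-catenin signal ratio per cell.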
HSV augment – enhancers of HSV replication in host cells, fold increase, host cell viability; HSV replication augmentation in cells; maximum fold increase; actives 0.005% (n = 220,000); AID 1956, 2009; in the data active means maximum fold increase above about 1.5; tested in PC3 cells
Lmaj promast – Leishmania major promastigote growth inhibition, primary screen; Leishmania major promastigotes, resazurin fluorescence viability; inhibition, % at 10 µM; actives 9% (n = 200,000); AID 1063, 2008; in the data active means inhibition above about 50%;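 further: promastigotes grown with compound for 44 hours at 28 °C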
MT stabilize HCS – microtubule stabilizers in HeLa cells, primary screen, imaging, high-content imaging; HeLa tubulin immunostaining HCS, 24 h; share of cells brighter than vehicle mean+2SD; actives 0.83% (n = 200,000); AID 2205, 2009; % tubulin-high responders, % at 10 µM;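 active means plate Z-score above 3 for both tubulin-high and condensed-nucleus cell shares, with cell loss under 80%, at 10 µM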;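 further: anti alpha tubulin signal scored within the nucleus-defined area of each cell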
* = called active by the depositor; i = inactive; . = no result given. Shown are actives, neighbours in structure and some others; about 8.9% of the full set was active somewhere.

SMILES | Dynein transport | bCat nuc transl | HSV augment | Lmaj promast | MT stabilize HCS
COc1ccc(S(=O)(=O)N(C)CC(=O)N2CCC(C)CC2)cc1Cl | -0.66 | . | i | 97* | 4
O=C(CN1CCN(Cc2ccc3c(c2)OCO3)CC1)Nc1ccc(F)cc1 | -0.79 | 0 | i | 97* | 4
COc1ccccc1N1CCN(C(CNS(=O)(=O)c2cccs2)c2cccnc2)CC1 (centres undefined) | 0.84 | -1 | i | 83* | 4
N#CCCN(C(=O)CSc1ccc2c(c1)OCCO2)c1ccc(F)cc1 | -1.2 | . | i | 87* | 2
CCCCNC(=O)c1ccc(N2CCC3(CC2)OCCO3)c([N+](=O)[O-])c1 | 0.13 | -1 | i | 59* | 1
O=[N+]([O-])c1ccc(N/N=C/c2cccc(O)c2O)c(S(=O)(=O)N2CCOCC2)c1 | -0.21 | 2 | i | 0 | 5
N#Cc1c(-c2ccco2)cc(-c2ccc(F)cc2)nc1N | -1.6 | -4 | i | 1 | 3
O=C(CCN1C(=O)C2C3C=CC(C3)C2C1=O)N1CCN(c2ccccn2)CC1 (centres undefined) | -0.35 | -1 | i | -4 | 3
COc1ccc(CN2CCN(C3CCSCC3)CC2CCO)c(C)c1C (centres undefined) | 1.7 | -2 | i | 88* | 1
COc1ccc(-c2csc(NC(=O)c3ccccc3NS(=O)(=O)c3ccc(C)cc3)n2)cc1 | 0.33 | . | . | 5 | 6
COC(=O)c1cccc(Nc2cc(C)nc(-c3ccccc3O)n2)c1 | -0.29 | -1 | i | 67* | 5
O=C(Nc1ccn(Cc2ccccc2F)n1)c1ccc(COc2ccc(Br)cc2)cc1 | -0.42 | 3 | i | -3 | 4
O=C(COC(=O)C1CCC(=O)N1)Nc1ccc(Cl)cc1Cl (centres undefined) | -1.1 | 0 | i | -2 | 4
CC1Cc2ccccc2N1C(=O)C1CCCN1S(=O)(=O)c1ccc(Cl)cc1 (centres undefined) | 0.47 | -4 | i | -7 | 2
Cc1cc(Cl)ccc1OCC(=O)OC(C)C(=O)NC(N)=O (centres undefined) | -0.31 | -4 | i | -8 | 1
CC(C)(C)C(=O)NC1(C(F)(F)F)N=C2SCCN2C1=O (centres undefined) | -0.68 | -6 | i | -2 | 3
COc1ccc(CN(C(=S)Nc2ccccc2)C2CC(=O)N(c3ccc(F)cc3)C2=O)cc1 (centres undefined) | 1.7 | 0 | i | 91* | 2
Cc1ccccc1OCC(O)CN1CCN(c2ccc(Cl)cc2)CC1 (centres undefined) | 2.3 | -1 | i | . | .
Cc1cc(C)nc(SCC(=O)N/N=C\C(Br)=C\c2ccccc2)n1 | 0.71 | 0 | i | -3 | 4
Nc1nc(SCC(=O)Nc2ccc(Cl)cn2)n[nH]1 | 0.059 | 0 | i | -3 | 2
Cc1ccc(Cn2c(=N)n(CC(O)COc3ccccc3)c3ccccc32)cc1 (centres undefined) | -0.66 | . | i | 101* | 2
Cc1ccc(N2C(=O)Nc3cc(Cl)c(Cl)cc3N2O)cc1Cl | 0.98 | 1 | i | -4 | 3
Cc1ccc(NC(=O)/C=C/c2cccc(C(F)(F)F)c2)cc1 | 0.13 | -3 | i | -2 | 8
O=C(NNc1cccc(Cl)n1)Nc1cccc(Cl)c1 | 0.14 | -3 | i | 97* | 2
Nc1cccc(C2=Nc3cccc4cccc(c34)N2)c1 | 1.5 | 1 | i | 0 | 5
SMILES | Dynein transport | bCat nuc transl | HSV augment | Lmaj promast | MT stabilize HCS
CC(C)Nc1nnc(SCC(=O)NCc2ccc3c(c2)OCO3)s1 | -0.32 | 0 | i | -10 | 1
O=C(NCc1ccccn1)C(=O)NN=C1CCCCCCC1 | 0.19 | -1 | i | -5 | 4
COc1ccc(C2C(C#N)=C(N)Oc3n[nH]c(C)c32)cc1Cn1nc(C)c([N+](=O)[O-])c1C (centres undefined) | -0.024 | -1 | i | 6 | 4
CC(C)(C)NC(=O)COc1ccc(CNCc2cccs2)cc1 | -0.57 | 4 | i | 77* | 3
COc1ccccc1CNC(=O)C(=O)NCC1CCCO1 (centres undefined) | 0.72 | -6 | i | -2 | 2
Cc1ncsc1C(=O)N1N=C2/C(=C/c3ccccc3)CCCC2C1c1ccccc1 (centres undefined) | -0.3 | -3 | . | 99* | 4
O=C(c1ccc2c3c(cccc13)CC2)C1CCCN(Cc2ccc(OCCO)cc2)C1 (centres undefined) | -0.84 | 0 | i | 88* | 3
Cc1ccnc(N=Cc2c(O)ccc3oc4c(c23)CCCC4)c1 | -0.83 | -1 | i | 90* | 3
COCC(C)N=C1NN=C(c2cc(C)n(Cc3ccccc3Cl)c2C)CS1 (centres undefined) | -0.43 | 6 | i | 64* | 7
c1ccc(Oc2cccc(CN3CCOCC3)c2)cc1 | 0.058 | 2 | i | 100* | 5
COc1ccccc1C(=O)Nc1ccc(S(=O)(=O)N2CCc3ccccc32)cc1 | 1 | . | i | 80* | 2
COc1ccc(/C=N/NC(N)=S)cc1OC(=O)c1ccccc1 | 0.59 | 0 | i | 79* | 38*
COc1ccc(C(C)C)cc1S(=O)(=O)n1cnc(C)c1 | 0.13 | . | i | -3 | 18*
CC1CC(=O)NN=C1c1ccc(N(C)C)c([N+](=O)[O-])c1 (centres undefined) | -0.28 | 1 | i | -2 | 3
Cc1cc2oc(=O)cc(CN3CCN(S(=O)(=O)c4cccs4)CC3)c2cc1C | -0.59 | 0 | i | 81* | 4
CCOC(=O)c1c(C)n(CC(O)CN(CC)CC)c2cc(Br)c(OC)cc12 (centres undefined) | -0.44 | 1 | i | 89* | 7
CCOC(=O)Cc1csc(NC(=O)c2cc(C)cc(C)c2)n1 | 1.4 | 0 | i | 20 | 3
COc1ccc2oc(-c3ccccc3[N+](=O)[O-])cc(=O)c2c1 | -0.22 | 18 | i | 0 | 16*
Cc1cccc(OCC(=O)Nc2cc(C)ccc2O)c1 | -0.46 | 0 | i | 0 | 3
COc1ccc(Cn2cc(C(=O)c3ccccc3)c(=O)c3cc(OC)ccc32)cc1 | -0.51 | -2 | . | 36 | 23
CC1CCCCC1NC(=O)C(Cc1ccccc1)NS(=O)(=O)c1cccs1 (centres undefined) | 0.13 | . | i | 58* | 3
O=[N+]([O-])c1ccc(Oc2ccc(S(=O)(=O)Nc3ccccc3)cc2)cc1 | 0.013 | . | i | 66* | 3
CCOC(=O)c1c(NC(=O)C2C3C=CC(CC3)C2C(=O)O)sc(C)c1CC (centres undefined) | 0.58 | -3 | i | 1 | 4
COc1ccc(OCC#CCN2CC(C)OC(C)C2)cc1 (centres undefined) | 1.8 | 0 | i | 57* | 3

Screening results deposited in PubChem by several laboratories.
